Results on 1 molecule are retold here after ChEMBL document CHEMBL4765386, “Discovery of tertiary amide derivatives incorporating benzothiazole moiety as anti-gastric cancer agents in vitro via inhibiting tubulin polymerization and activating the Hippo signaling pathway” (Eur J Med Chem, 2020).

In data set [1] the test system is SGC-7901. Briefly: Induction of apoptosis in human SGC-7901 cells assessed as downregulation of Mcl-1 at 20 to 60 nM incubated for 48 hrs by Western blot analysis. Type of data set: functional, cell-based. The conditions noted are these: dose 20-60 nM. Summed up: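 Western blot on MGC-803 and SGC-7901 cells given 20, 40 and 60 nM compound or DMSO for 48 h. Denatured lysates were run on SDS-PAGE and transferred to PVDF, then probed with primary and secondary antibodies to detect apoptosis-related proteins.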
In general terms: Immunoblotting shows a protein as a band on a membrane.

Data set [2] concerns MGC-803. Put plainly: Induction of apoptosis in human MGC-803 cells assessed as early apoptotic cells at 40 nM incubated for 48 hrs by annexin V-FITC and PI staining based flow cytometry analysis (reference value: 2.9 %). Type of data set: functional. A general note: In flow cytometry, cells or beads pass a laser one at a time.
Data set [3] has as its system MGC-803. Put plainly: Cytotoxicity against human MGC-803 cells harboring SiYAP assessed as increase in cell viability at 20 to 60 nM incubated for 48 hrs by MTT assay. The data set is classed as cell-based. The conditions noted are these: mgc-803, 48 h, 0.06 µM, dose 20-60 nM. (In general: Tetrazolium dyes change colour on reduction, which living cells bring about.)

For data set [4], the system named is SGC-7901. Put plainly: Displacement of EBI from beta-tubulin in human SGC-7901 cells assessed as reduction in tubulin adduct formation incubated for 2 hrs followed by EBI addition and measured after 2 hrs by Western blot analysis. Type of data set: cell-based. As to conditions: dose 0.25-2.5 µM, time 4.0 hrs. The method in brief: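 EBI competition assay. […] EBI was then added at […] as printed for another 2 h. Harvested cells were immunoblotted with anti-β-tubulin antibody to detect β-tubulin and the alkylated β-tubulin adduct.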

Data set [5] concerns MGC-803. Briefly: Inhibition of tubulin polymerization in human MGC-803 cells assessed as increase in multiple nucleus formation at 20 to 60 nmol/L by DAPI staining based microscopic analysis. As to conditions: dose 20-60 nmol/L. The data set is classed as cell-based. The method in brief:
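Cells cultured in RPMI-1640 with 10% FBS at 37 °C, 5% CO2, treated 48 h with 20, 40 and 60 nM; stained for β-tubulin (green) and nuclei (blue) and examined by microscopy.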

Active and inactive are the calls of the source. No cut-off for these calls is given here.

For `COc1ccc(CN(C(=O)CSc2nc3ccccc3s2)c2cc(OC)c(OC)c(OC)c2)cc1O`, the outcome in the data set with SGC-7901 [1] and in the data set with MGC-803 [5] was Active. In addition, the Activity in the data set on MGC-803 [2] was 10.2%; with MGC-803 [3] it was “Non-Toxic”. Further, in the data set on SGC-7901 [4], the inhibition entry was “Dose-dependent effect”.
